≈ marks a conversion by molar mass, not a printed value.
test system: A549; test: Cytotoxicity against human A549 cells; type: functional; settings: read-out: ED50 (the source's name)
Method in brief: (§1)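 Sulforhodamine B growth assay. Lines kept in RPMI-1640 with 25 mM HEPES, 0.25% sodium bicarbonate, 10% FBS and kanamycin. Trypsinized cells seeded at 1500–7500 per well, with compound added from DMSO-diluted stock. After 3 days, attached cells fixed with cold 50% TCA, stained with 0.4% SRB, dye solubilized, absorbance read at 562 nm. ED50 is 50% growth reduction, averaged over at least three independent determinations.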

Q: With `COC1=C(C)C(=O)/C(=C(O)/C=C/c2ccc(F)cc2)C(=O)C1(C)C` as the molecule, how does the EC50 read?
A: The EC50 was 3.3 µg/mL (≈ 9.99 µM).

Q: With `COC1=C(C)C(=O)/C(=C(O)/C=C/c2ccc(C)cc2)C(=O)C1(C)C` as the molecule, how does the EC50 read?
A: The EC50 was 4.3 µg/mL (≈ 13.2 µM).

Q: With `COC1=C(C)C(=O)/C(=C(O)/C=C/c2c(C)cccc2C)C(=O)C1(C)C` as the molecule, how does the EC50 read?
A: The EC50 was 8.3 µg/mL (≈ 24.4 µM).

Q: With `COC1=C(C)C(=O)/C(=C(O)/C=C/c2cc(C)cc(C)c2)C(=O)C1(C)C` as the molecule, how does the EC50 read?
A: Its EC50 is 4.3 µg/mL (≈ 12.6 µM).

Q: With `COC1=C(C)C(=O)/C(=C(O)/C=C/c2c(C)cc(C)cc2C)C(=O)C1(C)C` as the molecule, how does the EC50 read?
A: Its EC50 is 8 µg/mL (≈ 22.6 µM).

Q: With `C=Cc1ccccc1/C=C/C(O)=C1/C(=O)C(C)=C(OC)C(C)(C)C1=O` as the molecule, how does the EC50 read?
A: The EC50 was 2.2 µg/mL (≈ 6.5 µM).

Q: Which EC50 does the source give for `COC1=C(C)C(=O)/C(=C(O)/C=C/c2ccco2)C(=O)C1(C)C` here?
A: The EC50 was 10 µg/mL (≈ 33.1 µM).

test system: A-431; test: Cytotoxicity against human A431 cells; type: functional; settings: read-out: ED50 (the source's name); method in brief: as §1

Q: With `COC1=C(C)C(=O)/C(=C(O)/C=C/c2ccc(F)cc2)C(=O)C1(C)C` as the molecule, how does the EC50 read?
A: Its EC50 is 4.1 µg/mL (≈ 12.4 µM).

Q: Which EC50 does the source give for `COC1=C(C)C(=O)/C(=C(O)/C=C/c2ccc(C)cc2)C(=O)C1(C)C` here?
A: The EC50 was 5.1 µg/mL (≈ 15.6 µM).

Q: With `COC1=C(C)C(=O)/C(=C(O)/C=C/c2c(C)cccc2C)C(=O)C1(C)C` as the molecule, how does the EC50 read?
A: The EC50 was 10.1 µg/mL (≈ 29.7 µM).

Q: Which EC50 does the source give for `COC1=C(C)C(=O)/C(=C(O)/C=C/c2cc(C)cc(C)c2)C(=O)C1(C)C` here?
A: Its EC50 is 4 µg/mL (≈ 11.8 µM).

Q: Which EC50 does the source give for `COC1=C(C)C(=O)/C(=C(O)/C=C/c2c(C)cc(C)cc2C)C(=O)C1(C)C` here?
A: The EC50 was 20 µg/mL (≈ 56.4 µM).

Q: Which EC50 does the source give for `C=Cc1ccccc1/C=C/C(O)=C1/C(=O)C(C)=C(OC)C(C)(C)C1=O` here?
A: Its EC50 is 2.6 µg/mL (≈ 7.68 µM).

Q: With `COC1=C(C)C(=O)/C(=C(O)/C=C/c2ccco2)C(=O)C1(C)C` as the molecule, how does the EC50 read?
A: Its EC50 is 14.7 µg/mL (≈ 48.6 µM).

test system: 1A9; test: Cytotoxicity against human 1A9 cells; type: functional; settings: read-out: ED50 (the source's name); method in brief: as §1

Q: With `COC1=C(C)C(=O)/C(=C(O)/C=C/c2c(C)cc(C)cc2C)C(=O)C1(C)C` as the molecule, how does the EC50 read?
A: Its EC50 is 6.2 µg/mL (≈ 17.5 µM).

Q: Which EC50 does the source give for `COC1=C(C)C(=O)/C(=C(O)/C=C/c2ccco2)C(=O)C1(C)C` here?
A: Its EC50 is 7.9 µg/mL (≈ 26.1 µM).

test system: HCT-8; test: Cytotoxicity against human HCT8 cells; type: functional; settings: read-out: ED50 (the source's name); method in brief: as §1

Q: With `COC1=C(C)C(=O)/C(=C(O)/C=C/c2ccc(F)cc2)C(=O)C1(C)C` as the molecule, how does the EC50 read?
A: Its EC50 is 3.6 µg/mL (≈ 10.9 µM).

Q: With `COC1=C(C)C(=O)/C(=C(O)/C=C/c2ccc(C)cc2)C(=O)C1(C)C` as the molecule, how does the EC50 read?
A: Its EC50 is 4.1 µg/mL (≈ 12.6 µM).

Q: Which EC50 does the source give for `COC1=C(C)C(=O)/C(=C(O)/C=C/c2c(C)cccc2C)C(=O)C1(C)C` here?
A: The EC50 was 7.8 µg/mL (≈ 22.9 µM).

Q: With `COC1=C(C)C(=O)/C(=C(O)/C=C/c2cc(C)cc(C)c2)C(=O)C1(C)C` as the molecule, how does the EC50 read?
A: The EC50 was 2.9 µg/mL (≈ 8.52 µM).

Q: Which EC50 does the source give for `COC1=C(C)C(=O)/C(=C(O)/C=C/c2c(C)cc(C)cc2C)C(=O)C1(C)C` here?
A: Its EC50 is 8.4 µg/mL (≈ 23.7 µM).

Q: For `C=Cc1ccccc1/C=C/C(O)=C1/C(=O)C(C)=C(OC)C(C)(C)C1=O`, which EC50 is on record?
A: Its EC50 is 2.1 µg/mL (≈ 6.21 µM).

Q: With `COC1=C(C)C(=O)/C(=C(O)/C=C/c2ccco2)C(=O)C1(C)C` as the molecule, how does the EC50 read?
A: The EC50 was 17.5 µg/mL (≈ 57.9 µM).

test system: PC-3; test: Cytotoxicity against human PC3 cells; type: functional; settings: read-out: ED50 (the source's name); method in brief: as §1

Q: Which EC50 does the source give for `COC1=C(C)C(=O)/C(=C(O)/C=C/c2ccc(F)cc2)C(=O)C1(C)C` here?
A: The EC50 was 7.2 µg/mL (≈ 21.8 µM).

Q: Which EC50 does the source give for `COC1=C(C)C(=O)/C(=C(O)/C=C/c2ccc(C)cc2)C(=O)C1(C)C` here?
A: Its EC50 is 8.2 µg/mL (≈ 25.1 µM).

Q: Which EC50 does the source give for `COC1=C(C)C(=O)/C(=C(O)/C=C/c2c(C)cccc2C)C(=O)C1(C)C` here?
A: The EC50 was 17.1 µg/mL (≈ 50.2 µM).

Q: For `COC1=C(C)C(=O)/C(=C(O)/C=C/c2cc(C)cc(C)c2)C(=O)C1(C)C`, which EC50 is on record?
A: Its EC50 is 8.8 µg/mL (≈ 25.9 µM).

Q: Which EC50 does the source give for `COC1=C(C)C(=O)/C(=C(O)/C=C/c2c(C)cc(C)cc2C)C(=O)C1(C)C` here?
A: The EC50 was > 20 µg/mL.

Q: With `C=Cc1ccccc1/C=C/C(O)=C1/C(=O)C(C)=C(OC)C(C)(C)C1=O` as the molecule, how does the EC50 read?
A: The EC50 was 4.6 µg/mL (≈ 13.6 µM).

Q: For `COC1=C(C)C(=O)/C(=C(O)/C=C/c2ccco2)C(=O)C1(C)C`, which EC50 is on record?
A: The EC50 was 20.6 µg/mL (≈ 68.1 µM).

test system: KB; test: Cytotoxicity against human KB cells; type: functional; settings: read-out: ED50 (the source's name); method in brief: as §1

Q: Which EC50 does the source give for `COC1=C(C)C(=O)/C(=C(O)/C=C/c2ccc(F)cc2)C(=O)C1(C)C` here?
A: The EC50 was 3.7 µg/mL (≈ 11.2 µM).

Q: Which EC50 does the source give for `COC1=C(C)C(=O)/C(=C(O)/C=C/c2ccc(C)cc2)C(=O)C1(C)C` here?
A: The EC50 was 3.9 µg/mL (≈ 11.9 µM).

Q: For `COC1=C(C)C(=O)/C(=C(O)/C=C/c2c(C)cccc2C)C(=O)C1(C)C`, which EC50 is on record?
A: Its EC50 is 7.1 µg/mL (≈ 20.9 µM).

Q: For `COC1=C(C)C(=O)/C(=C(O)/C=C/c2cc(C)cc(C)c2)C(=O)C1(C)C`, which EC50 is on record?
A: Its EC50 is 3.1 µg/mL (≈ 9.11 µM).

Q: For `COC1=C(C)C(=O)/C(=C(O)/C=C/c2c(C)cc(C)cc2C)C(=O)C1(C)C`, which EC50 is on record?
A: Its EC50 is > 20 µg/mL.

Q: For `C=Cc1ccccc1/C=C/C(O)=C1/C(=O)C(C)=C(OC)C(C)(C)C1=O`, which EC50 is on record?
A: The EC50 was 1.9 µg/mL (≈ 5.61 µM).

Q: For `COC1=C(C)C(=O)/C(=C(O)/C=C/c2ccco2)C(=O)C1(C)C`, which EC50 is on record?
A: The EC50 was 9.9 µg/mL (≈ 32.7 µM).

test system: KB; test: Cytotoxicity against human vincristine-resistant KB cells; type: functional; settings: read-out: ED50 (the source's name); method in brief: as §1

Q: Which EC50 does the source give for `COC1=C(C)C(=O)/C(=C(O)/C=C/c2ccc(F)cc2)C(=O)C1(C)C` here?
A: Its EC50 is 2.7 µg/mL (≈ 8.17 µM).

Q: For `COC1=C(C)C(=O)/C(=C(O)/C=C/c2ccc(C)cc2)C(=O)C1(C)C`, which EC50 is on record?
A: Its EC50 is 1.9 µg/mL (≈ 5.82 µM).

Q: With `COC1=C(C)C(=O)/C(=C(O)/C=C/c2c(C)cccc2C)C(=O)C1(C)C` as the molecule, how does the EC50 read?
A: The EC50 was 2.1 µg/mL (≈ 6.17 µM).

Q: Which EC50 does the source give for `COC1=C(C)C(=O)/C(=C(O)/C=C/c2cc(C)cc(C)c2)C(=O)C1(C)C` here?
A: Its EC50 is 1.6 µg/mL (≈ 4.7 µM).

Q: Which EC50 does the source give for `COC1=C(C)C(=O)/C(=C(O)/C=C/c2c(C)cc(C)cc2C)C(=O)C1(C)C` here?
A: Its EC50 is 1.84 µg/mL (≈ 5.19 µM).

Q: With `C=Cc1ccccc1/C=C/C(O)=C1/C(=O)C(C)=C(OC)C(C)(C)C1=O` as the molecule, how does the EC50 read?
A: Its EC50 is 1.1 µg/mL (≈ 3.25 µM).

Q: For `COC1=C(C)C(=O)/C(=C(O)/C=C/c2ccco2)C(=O)C1(C)C`, which EC50 is on record?
A: Its EC50 is 8.8 µg/mL (≈ 29.1 µM).

test system: HUVEC; test: Cytotoxicity against HUVEC; type: functional; settings: Homo sapiens, read-out: ED50 (the source's name)
Method in brief: (§2)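 HUVEC seeded at 1.5×10^3 per well in EGM-2; after 24 h (day zero) compound added in EGM-2 at 2× the desired concentration. Day-zero plate stained with crystal violet. Remaining plates kept 72 h at 37 °C, then stained with 0.5% crystal violet in 20% MeOH. Dye eluted with 1:1 EtOH:0.1 M sodium citrate and read at 540 nm. Run per the NCI Angiogenesis Resource Center protocol.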

Q: For `COC1=C(C)C(=O)/C(=C(O)/C=C/c2ccc(F)cc2)C(=O)C1(C)C`, which EC50 is on record?
A: The EC50 was 2 µg/mL (≈ 6.05 µM).

Q: For `COC1=C(C)C(=O)/C(=C(O)/C=C/c2ccc(C)cc2)C(=O)C1(C)C`, which EC50 is on record?
A: Its EC50 is 2.4 µg/mL (≈ 7.35 µM).

Q: With `COC1=C(C)C(=O)/C(=C(O)/C=C/c2c(C)cccc2C)C(=O)C1(C)C` as the molecule, how does the EC50 read?
A: The EC50 was 3 µg/mL (≈ 8.81 µM).

Q: For `COC1=C(C)C(=O)/C(=C(O)/C=C/c2cc(C)cc(C)c2)C(=O)C1(C)C`, which EC50 is on record?
A: Its EC50 is 2.5 µg/mL (≈ 7.34 µM).

Q: Which EC50 does the source give for `C=Cc1ccccc1/C=C/C(O)=C1/C(=O)C(C)=C(OC)C(C)(C)C1=O` here?
A: The EC50 was 1.1 µg/mL (≈ 3.25 µM).

Q: Which EC50 does the source give for `COC1=C(C)C(=O)/C(=C(O)/C=C/c2ccco2)C(=O)C1(C)C` here?
A: The EC50 was 2.4 µg/mL (≈ 7.94 µM).

test system: HUVEC; test: Antiangiogenesis activity against HUVEC; type: functional; settings: Homo sapiens, read-out: ED50 (the source's name); method in brief: as §2

Q: With `COC1=C(C)C(=O)/C(=C(O)/C=C/c2ccc(F)cc2)C(=O)C1(C)C` as the molecule, how does the EC50 read?
A: The EC50 was < 4 µg/mL.

Q: For `COC1=C(C)C(=O)/C(=C(O)/C=C/c2ccc(C)cc2)C(=O)C1(C)C`, which EC50 is on record?
A: The EC50 was < 4 µg/mL.

Q: With `COC1=C(C)C(=O)/C(=C(O)/C=C/c2c(C)cccc2C)C(=O)C1(C)C` as the molecule, how does the EC50 read?
A: Its EC50 is < 4 µg/mL.

Q: Which EC50 does the source give for `COC1=C(C)C(=O)/C(=C(O)/C=C/c2cc(C)cc(C)c2)C(=O)C1(C)C` here?
A: Its EC50 is < 4 µg/mL.

Q: Which EC50 does the source give for `C=Cc1ccccc1/C=C/C(O)=C1/C(=O)C(C)=C(OC)C(C)(C)C1=O` here?
A: The EC50 was 1.1 µg/mL (≈ 3.25 µM).

Q: With `COC1=C(C)C(=O)/C(=C(O)/C=C/c2ccco2)C(=O)C1(C)C` as the molecule, how does the EC50 read?
A: The EC50 was < 4 µg/mL.

test system: not listed separately; test: Selectivity ratio of ED50 for KB cells to ED50 for KB-VIN cells; type: functional, Homo sapiens; settings: not given

Q: With `COC1=C(C)C(=O)/C(=C(O)/C=C/c2c(C)cc(C)cc2C)C(=O)C1(C)C` as the molecule, how does the “Ratio ED50” value read?
A: The value was >5.
